# Laboratory results as given in ChEMBL document CHEMBL1158074, “Cytotoxic constituents from the formosan soft coral Clavularia inflata var. luzoniana” (J Nat Prod, 2006).
# The source made the active and inactive calls. The calls are words filed in the database; no cut-off is given here.
# Columns and labels:
# P388 = assay: Cytotoxicity against mouse P388 cells; assay type: functional; conditions: for EC50: read-out: ED50 (the source's name)
# Outline: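 P-388 mouse lymphocytic leukemia cells were provided by an academic laboratory at the University of Illinois at Chicago. Activity is expressed as an ED50.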
# HT-29 = assay: Cytotoxicity against human HT 29 cells; assay type: functional, cell-based
# Outline: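 HT-29 human colon adenocarcinoma cells were obtained from the American Type Culture Collection. The value is reported as an ED50.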
SMILES,EC50 (P388) [µg/mL],EC50 (HT-29; read-out: EC50) [µg/mL],Activity (P388),Activity (HT-29),EC50 (HT-29; read-out: ED50 (the source's name)) [µg/mL]
C=C1CC/C=C(\C)C/C=C2/[C@H](C(C)C)CC[C@@]2(C)CC1=O,0.6,2.8,,,
C=C1CC[C@H]2[C@@H]([C@@H]3[C@@H]1C[C@@H](O)[C@@]3(C)O)C2(C)C,,,inactive,inactive,
CC1(C)[C@@H]2[C@@H]3[C@H](C[C@@H](O)[C@@]3(C)O)[C@@](C)(O)CC[C@@H]21,,,inactive,inactive,
C=C1[C@@H]2[C@@H](OC(C)=O)OC=C([C@H](OC(C)=O)[C@@H](C=C(C)C)OC(C)=O)[C@H]2CC/C(C)=C/[C@H](OC(=O)c2ccccc2)[C@H]1O,0.5,,,,1.2
CC(=O)C(O)C[C@@H]1[C@@H]([C@@H]2[C@H]3CC[C@@]23C)C1(C)C (stereo partly specified),,,inactive,inactive,
C=C1CC/C=C(\C)C/C=C2/[C@H](C(C)C)CC[C@@]2(C)C[C@@H]1O,3.6,,,inactive,
C=C1CC/C=C(\C)C/C=C2/[C@H](C(C)C)[C@@H](O)C[C@@]2(C)CC1=O,1.5,,,inactive,
C=C1CC[C@H]2[C@@H]([C@H]3C(C)=CC[C@@]13OO)C2(C)C,,,inactive,inactive,
